# Test results taken from ChEMBL document CHEMBL3817726, “Chemically Diverse Group I p21-Activated Kinase (PAK) Inhibitors Impart Acute Cardiovascular Toxicity with a Narrow Therapeutic Window” (J Med Chem, 2016).
# The source made the active and inactive calls. No cut-off for these calls is given here.
# Assays:
# [1] = organism: Homo sapiens; assay: Selectivity for human recombinant N-terminal 6-His-tagged PAK1 kinase domain (249 to 545 residues) over human recombinant PAK4 kinase domain
# [2] = organism: Homo sapiens; assay: Selectivity for human recombinant N-terminal 6-His-tagged PAK1 kinase domain (249 to 545 residues) over LCK (unknown origin)
# [3] = target: Serine/threonine-protein kinase PAK 1 (Homo sapiens, UniProt Q13153); assay: Inhibition of human recombinant N-terminal 6-His-tagged PAK1 kinase domain (249 to 545 residues) expressed in Escherichia coli BL21(DE3) assessed as phosphorylation of coumarin labeled FRET peptide substrate at Ser/Thr19 preincubated for 10 mins followed by ATP addition measured after 60 mins by Z'-LYTE assay
# Chain of Serine/threonine-protein kinase PAK 1 (Q13153 whole entry, the tested form may be a part): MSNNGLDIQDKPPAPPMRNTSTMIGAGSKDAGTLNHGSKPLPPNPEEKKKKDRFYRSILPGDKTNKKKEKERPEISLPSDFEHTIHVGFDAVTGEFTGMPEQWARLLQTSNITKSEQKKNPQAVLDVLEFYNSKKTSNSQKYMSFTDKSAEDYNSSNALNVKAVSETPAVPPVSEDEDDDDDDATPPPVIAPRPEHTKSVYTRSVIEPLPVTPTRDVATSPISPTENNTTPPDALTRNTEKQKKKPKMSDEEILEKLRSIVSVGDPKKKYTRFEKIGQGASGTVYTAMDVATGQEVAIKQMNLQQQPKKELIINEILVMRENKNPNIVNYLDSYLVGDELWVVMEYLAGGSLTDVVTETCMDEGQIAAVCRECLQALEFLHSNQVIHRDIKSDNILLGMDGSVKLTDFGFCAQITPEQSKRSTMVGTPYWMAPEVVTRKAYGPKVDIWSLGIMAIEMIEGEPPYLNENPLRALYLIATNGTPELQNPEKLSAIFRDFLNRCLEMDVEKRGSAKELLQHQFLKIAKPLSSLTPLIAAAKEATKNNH
# [4] = Lipophilicity, log D of the compound at pH 7.4; format: physicochemical; details: buffer
# [5] = Kinetic solubility of the compound at pH 7.4; format: physicochemical; details: buffer, read-out: Kinetic_solubility
# [6] = target: Serine/threonine-protein kinase PAK 1/PAK 2 (Homo sapiens, UniProt Q13177+Q13153); assay: Inhibition of PAK1/2 in human EBC1 cells assessed as phosphorylation of MEK1 at serine 298 after 2 hrs by HTRF assay; format: cell-based
# [7] = Apparent permeability across apical to basolateral side in MDCK cells at 10 uM after 60 mins; format: ADME, cell-based, Canis lupus familiaris; details: dog
# [8] = Efflux ratio of permeability across basolateral to apical side over apical to basolateral side in MDCK cells at 10 uM after 60 mins; format: ADME, cell-based, Canis lupus familiaris; details: dog
# [9] = target: Serine/threonine-protein kinase 25 (Homo sapiens) (UniProt O00506); details: 0.1 uM
# [10] = tested on: Mus musculus; assay: In vivo inhibition of PAK1/2 in human NCI-H292 cells xenografted in mouse assessed as phosphorylation of MEK1 at serine 298 at 25 mg/kg, po bid; format: functional, organism-based
# [11] = target: Sodium channel protein type 1 subunit alpha (Homo sapiens) (UniProt P35498); assay: Inhibition of human Nav1.1 assessed as phasic block of sodium current at 1 to 10 uM treated for 3 mins by automatic parallel patch clamp method
# [12] = Fraction unbound in mouse plasma at 30 to 60 mg/kg, po; format: ADME, organism-based
# [13] = target: Sodium channel protein type 1 subunit alpha (Homo sapiens) (UniProt P35498); assay: Inhibition of human Nav1.1 assessed as tonic block of sodium current at 1 to 10 uM treated for 3 mins by automatic parallel patch clamp method
# [14] = target: 5-hydroxytryptamine receptor 2B (Homo sapiens) (UniProt P41595); details: CHO, 10 uM
# Chain of 5-hydroxytryptamine receptor 2B (Homo sapiens) (P41595 whole entry, the tested form may be a part): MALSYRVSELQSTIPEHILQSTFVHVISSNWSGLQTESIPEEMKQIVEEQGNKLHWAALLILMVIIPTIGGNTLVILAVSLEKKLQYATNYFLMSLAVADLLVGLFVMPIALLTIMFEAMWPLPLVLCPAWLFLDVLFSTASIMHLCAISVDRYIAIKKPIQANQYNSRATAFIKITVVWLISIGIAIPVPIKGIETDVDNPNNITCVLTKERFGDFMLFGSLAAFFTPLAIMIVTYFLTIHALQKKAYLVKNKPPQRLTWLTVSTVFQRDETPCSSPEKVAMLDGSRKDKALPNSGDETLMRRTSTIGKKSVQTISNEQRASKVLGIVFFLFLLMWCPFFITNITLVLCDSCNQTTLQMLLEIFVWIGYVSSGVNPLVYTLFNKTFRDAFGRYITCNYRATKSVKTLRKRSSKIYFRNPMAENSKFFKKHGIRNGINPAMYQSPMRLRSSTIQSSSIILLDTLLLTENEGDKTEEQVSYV
# [15] = tested on: Heart; assay: Cardiotoxicity in Langendorff perfused Sprague-Dawley rat heart assessed as increase in left ventricular end diastolic pressure at 1.5 to 15 uM treated for 15 mins; format: toxicity, tissue-based; details: 0.25 h
# Outline: (§1)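 Hearts from Sprague Dawley rats were perfused in a Langendorff preparation and paced via the right atrium at 10-15% above the intrinsic heart rate. Each heart received increasing concentrations of 0, 0.5, 1.5, 5 and 15 µM, for 15 min at each level (n=5). Hemodynamic and electrocardiographic parameters were recorded throughout.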
# [16] = target: Serine/threonine-protein kinase 26 (Homo sapiens) (UniProt Q9P289); details: 0.1 uM
# [17] = tested on: Heart; assay: Cardiotoxicity in Langendorff perfused Sprague-Dawley rat heart assessed as decrease in dP/dtmax/P at 40 mmHg at 1.5 to 15 uM treated for 15 mins; format: toxicity, tissue-based; details: 0.25 h; outline: as §1
# [18] = organism: Rattus norvegicus; details: Cerebral cortex, 10 uM
# [19] = target: T1, Sodium channel protein type 5 subunit alpha (Homo sapiens, UniProt Q14524); assay: Inhibition of human Nav1.5 expressed in CHO cells assessed as tonic block of sodium current at 1 to 10 uM treated for 3 mins by automatic parallel patch clamp method; format: cell-based; details: 0.05 h
# T1 sequence (Q14524 whole entry, the tested form may be a part): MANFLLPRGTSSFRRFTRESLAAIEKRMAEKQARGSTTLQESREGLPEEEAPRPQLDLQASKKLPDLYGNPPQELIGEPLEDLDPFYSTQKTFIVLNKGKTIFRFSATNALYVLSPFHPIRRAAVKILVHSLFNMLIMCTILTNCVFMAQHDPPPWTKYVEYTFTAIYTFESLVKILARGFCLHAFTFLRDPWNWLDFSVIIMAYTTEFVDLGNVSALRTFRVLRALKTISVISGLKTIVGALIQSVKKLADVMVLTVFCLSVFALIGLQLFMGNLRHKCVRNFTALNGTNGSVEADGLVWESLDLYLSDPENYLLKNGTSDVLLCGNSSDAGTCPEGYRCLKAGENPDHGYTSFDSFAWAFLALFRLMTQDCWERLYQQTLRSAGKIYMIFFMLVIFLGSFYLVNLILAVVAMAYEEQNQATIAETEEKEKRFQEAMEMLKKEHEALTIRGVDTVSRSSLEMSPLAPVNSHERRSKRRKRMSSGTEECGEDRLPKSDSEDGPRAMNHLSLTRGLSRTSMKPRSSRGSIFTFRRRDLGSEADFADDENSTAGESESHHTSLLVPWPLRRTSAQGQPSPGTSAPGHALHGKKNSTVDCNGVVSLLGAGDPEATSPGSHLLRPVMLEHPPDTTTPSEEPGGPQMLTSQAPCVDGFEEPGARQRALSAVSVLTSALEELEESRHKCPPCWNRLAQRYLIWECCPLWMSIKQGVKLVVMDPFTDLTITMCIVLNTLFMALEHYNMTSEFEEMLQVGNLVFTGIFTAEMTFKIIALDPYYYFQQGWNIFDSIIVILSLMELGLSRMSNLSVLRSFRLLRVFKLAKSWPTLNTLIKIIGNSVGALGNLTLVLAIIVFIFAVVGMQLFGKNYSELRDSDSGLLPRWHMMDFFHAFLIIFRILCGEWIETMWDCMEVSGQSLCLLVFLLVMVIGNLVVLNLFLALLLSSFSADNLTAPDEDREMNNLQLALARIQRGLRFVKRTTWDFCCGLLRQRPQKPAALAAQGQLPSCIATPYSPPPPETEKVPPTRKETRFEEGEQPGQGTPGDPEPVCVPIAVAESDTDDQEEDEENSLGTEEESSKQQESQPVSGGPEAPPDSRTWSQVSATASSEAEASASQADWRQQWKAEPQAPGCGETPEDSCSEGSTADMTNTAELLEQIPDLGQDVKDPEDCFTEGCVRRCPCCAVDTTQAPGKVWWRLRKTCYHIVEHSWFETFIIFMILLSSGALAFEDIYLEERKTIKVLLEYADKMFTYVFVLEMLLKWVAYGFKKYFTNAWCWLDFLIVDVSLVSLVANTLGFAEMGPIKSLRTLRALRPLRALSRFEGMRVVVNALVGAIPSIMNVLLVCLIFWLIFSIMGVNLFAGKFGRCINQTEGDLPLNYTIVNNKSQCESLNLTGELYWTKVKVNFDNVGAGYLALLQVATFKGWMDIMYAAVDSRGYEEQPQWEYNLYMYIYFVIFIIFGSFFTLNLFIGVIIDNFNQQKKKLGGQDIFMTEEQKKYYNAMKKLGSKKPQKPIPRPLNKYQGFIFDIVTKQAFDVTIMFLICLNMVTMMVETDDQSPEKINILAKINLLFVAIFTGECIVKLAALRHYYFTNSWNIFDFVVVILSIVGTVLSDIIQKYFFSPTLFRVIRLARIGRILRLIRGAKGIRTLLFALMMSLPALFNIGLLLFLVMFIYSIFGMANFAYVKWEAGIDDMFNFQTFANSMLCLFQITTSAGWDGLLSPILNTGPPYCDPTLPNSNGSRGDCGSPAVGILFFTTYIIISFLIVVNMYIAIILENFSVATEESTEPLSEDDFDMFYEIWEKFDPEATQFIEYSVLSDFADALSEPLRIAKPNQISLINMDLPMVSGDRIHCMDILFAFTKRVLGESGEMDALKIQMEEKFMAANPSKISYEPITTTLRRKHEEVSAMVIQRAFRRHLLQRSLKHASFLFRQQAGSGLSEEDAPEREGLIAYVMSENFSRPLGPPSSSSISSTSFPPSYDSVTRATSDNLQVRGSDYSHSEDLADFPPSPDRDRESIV
# [20] = tested on: Heart; assay: Cardiotoxicity in Langendorff perfused Sprague-Dawley rat heart assessed as decrease in left ventricular developed pressure at 1.5 to 15 uM treated for 15 mins; format: toxicity, tissue-based; details: 0.25 h; outline: as §1
# [21] = tested on: Heart; assay: Cardiotoxicity in Langendorff perfused Sprague-Dawley rat heart assessed as loss of 1:1 atrioventricular conduction at 5 to 15 uM treated for 15 mins; format: toxicity, tissue-based; details: 0.25 h; outline: as §1
# [22] = target: 5-hydroxytryptamine receptor 2A (Homo sapiens) (UniProt P28223); details: HEK293, 10 uM
# Chain of 5-hydroxytryptamine receptor 2A (Homo sapiens) (P28223 whole entry, the tested form may be a part): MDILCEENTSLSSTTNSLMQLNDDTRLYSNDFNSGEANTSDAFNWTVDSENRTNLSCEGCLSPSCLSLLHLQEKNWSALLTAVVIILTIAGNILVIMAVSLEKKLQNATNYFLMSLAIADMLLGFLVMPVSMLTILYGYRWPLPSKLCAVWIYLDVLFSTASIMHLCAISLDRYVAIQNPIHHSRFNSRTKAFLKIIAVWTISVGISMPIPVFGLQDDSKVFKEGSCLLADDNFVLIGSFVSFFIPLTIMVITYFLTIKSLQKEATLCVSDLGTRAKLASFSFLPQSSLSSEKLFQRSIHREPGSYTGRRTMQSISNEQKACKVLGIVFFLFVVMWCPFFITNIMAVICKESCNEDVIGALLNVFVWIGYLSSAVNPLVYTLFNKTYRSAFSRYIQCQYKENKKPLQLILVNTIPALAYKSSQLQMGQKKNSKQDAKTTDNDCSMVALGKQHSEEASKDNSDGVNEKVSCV
# [23] = tested on: Heart; assay: Cardiotoxicity in Langendorff perfused Sprague-Dawley rat heart assessed as increase in PR interval at 5 uM treated for 15 mins; format: toxicity, tissue-based; details: 0.25 h; outline: as §1
# [24] = Cmax associated with acute adverse effect in mouse at 30 to 60 mg/kg, po; format: ADME, organism-based; details: in vivo
# Outline: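 Mouse tolerability studies tested multiple doses, given orally or intraperitoneally. Plasma drug concentrations were measured, including at a 15 min time point. The minimum concentration associated with adverse clinical signs or death was taken as the adverse Cmax and was converted to an unbound value.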
# [25] = target: Serine/threonine-protein kinase PAK 3 (Homo sapiens) (UniProt O75914); details: 0.1 uM
# Chain of Serine/threonine-protein kinase PAK 3 (Homo sapiens) (O75914 whole entry, looked up, the tested form may be a part): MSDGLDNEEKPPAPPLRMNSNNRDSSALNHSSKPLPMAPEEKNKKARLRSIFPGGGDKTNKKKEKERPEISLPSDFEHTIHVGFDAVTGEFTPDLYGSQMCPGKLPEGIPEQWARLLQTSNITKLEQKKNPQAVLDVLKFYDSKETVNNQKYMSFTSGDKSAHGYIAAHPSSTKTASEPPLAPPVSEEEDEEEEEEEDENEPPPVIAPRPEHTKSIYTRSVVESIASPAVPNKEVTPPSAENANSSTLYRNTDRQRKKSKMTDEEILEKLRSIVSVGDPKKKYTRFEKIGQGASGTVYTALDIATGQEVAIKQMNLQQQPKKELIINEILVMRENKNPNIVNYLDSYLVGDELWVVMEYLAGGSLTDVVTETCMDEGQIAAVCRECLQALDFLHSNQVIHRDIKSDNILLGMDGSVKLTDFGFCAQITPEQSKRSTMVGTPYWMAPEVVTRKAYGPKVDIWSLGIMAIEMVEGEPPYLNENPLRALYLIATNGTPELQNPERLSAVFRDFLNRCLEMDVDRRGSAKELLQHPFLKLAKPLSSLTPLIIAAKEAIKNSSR
# [26] = tested on: Heart; assay: Cardiotoxicity in Langendorff perfused Sprague-Dawley rat heart assessed as decrease in dP/dt minimum at 1.5 to 15 uM treated for 15 mins; format: toxicity, tissue-based; details: 0.25 h; outline: as §1
# [27] = tested on: Heart; assay: Cardiotoxicity in Langendorff perfused Sprague-Dawley rat heart assessed as increase in left ventricular systolic pressure at 1.5 to 15 uM treated for 15 mins; format: toxicity, tissue-based; details: 0.25 h; outline: as §1
# [28] = target: Voltage-gated inwardly rectifying potassium channel KCNH2 (Homo sapiens, UniProt Q12809); assay: Inhibition of human ERG expressed in mammalian cells treated for 3 mins by automatic parallel patch clamp method; format: cell-based; details: 0.05 h
# [29] = tested on: Heart; assay: Cardiotoxicity in Langendorff perfused Sprague-Dawley rat heart assessed as decrease in dP/dt maximum at 1.5 to 15 uM treated for 15 mins; format: toxicity, tissue-based; details: 0.25 h; outline: as §1
# [30] = tested on: Heart; assay: Cardiotoxicity in Langendorff perfused Sprague-Dawley rat heart assessed as increase in coronary perfusion pressure at 1.5 to 15 uM treated for 15 mins; format: toxicity, tissue-based; details: 0.25 h; outline: as §1
# [31] = target: Tyrosine-protein kinase Lck (Homo sapiens) (UniProt P06239); details: 0.1 uM
# Chain of Tyrosine-protein kinase Lck (Homo sapiens) (P06239 2-509 limits assumed): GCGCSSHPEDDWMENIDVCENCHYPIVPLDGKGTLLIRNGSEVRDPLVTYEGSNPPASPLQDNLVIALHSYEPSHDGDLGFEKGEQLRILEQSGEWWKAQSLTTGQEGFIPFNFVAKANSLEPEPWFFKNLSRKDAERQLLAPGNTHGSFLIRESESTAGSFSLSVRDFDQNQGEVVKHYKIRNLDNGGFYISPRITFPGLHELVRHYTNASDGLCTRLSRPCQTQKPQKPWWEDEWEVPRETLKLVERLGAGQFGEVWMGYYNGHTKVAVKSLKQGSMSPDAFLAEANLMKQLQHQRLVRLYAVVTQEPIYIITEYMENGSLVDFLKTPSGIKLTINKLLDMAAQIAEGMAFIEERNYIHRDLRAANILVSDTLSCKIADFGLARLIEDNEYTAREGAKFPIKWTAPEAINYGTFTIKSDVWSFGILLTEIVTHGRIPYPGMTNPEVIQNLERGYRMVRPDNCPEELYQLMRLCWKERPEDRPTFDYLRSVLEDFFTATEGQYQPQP
# [32] = tested on: Heart; assay: Cardiotoxicity in Langendorff perfused Sprague-Dawley rat heart assessed as ventricular fibrillation at 5 uM treated for 15 mins; format: toxicity, tissue-based; details: 0.25 h; outline: as §1
# [33] = tested on: NCI-H292; assay: Antitumor activity against human NCI-H292 cells xenografted in mouse assessed as tumor growth inhibition at 25 mg/kg, po bid relative to control; format: functional; details: read-out: TGI
# [34] = tested on: Heart; assay: Cardiotoxicity in Langendorff perfused Sprague-Dawley rat heart assessed as increase in PR interval at 15 uM treated for 15 mins; format: toxicity, tissue-based; details: 0.25 h; outline: as §1
# [35] = target: 5-hydroxytryptamine receptor 1B (Rattus norvegicus) (UniProt P28564); details: Cerebral cortex, 10 uM
# [36] = tested on: MDR1; assay: Permeability across apical to basolateral side in MDCK cells expressing MDR1; format: ADME, cell-based, Canis lupus familiaris; details: dog, read-out: permeability
# [37] = target: Sodium/potassium-transporting ATPase (Homo sapiens) (UniProt P05023+P14415+P05026+P50993+P54709+P13637+Q13733+P54710); details: 30 uM
# [38] = target: 5-hydroxytryptamine receptor 4 (Homo sapiens) (UniProt Q13639); details: CHO, 10 uM
# [39] = tested on: Heart; assay: Cardiotoxicity in Langendorff perfused Sprague-Dawley rat heart assessed as decrease in dP/dtmax/P at 1.5 to 15 uM treated for 15 mins; format: toxicity, tissue-based; details: 0.25 h; outline: as §1
# [40] = organism: Homo sapiens; assay: Inhibition of Na+/Ca2+ ATPase (unknown origin) at 30 uM
# [41] = target: T1, Sodium channel protein type 5 subunit alpha; assay: Inhibition of human Nav1.5 expressed in CHO cells assessed as phasic block of sodium current at 1 to 10 uM treated for 3 mins by automatic parallel patch clamp method; format: cell-based; details: 0.05 h
# [42] = target: Serine/threonine-protein kinase 24 (Homo sapiens) (UniProt Q9Y6E0); details: 0.1 uM
# Chain of Serine/threonine-protein kinase 24 (Homo sapiens) (Q9Y6E0 whole entry, looked up): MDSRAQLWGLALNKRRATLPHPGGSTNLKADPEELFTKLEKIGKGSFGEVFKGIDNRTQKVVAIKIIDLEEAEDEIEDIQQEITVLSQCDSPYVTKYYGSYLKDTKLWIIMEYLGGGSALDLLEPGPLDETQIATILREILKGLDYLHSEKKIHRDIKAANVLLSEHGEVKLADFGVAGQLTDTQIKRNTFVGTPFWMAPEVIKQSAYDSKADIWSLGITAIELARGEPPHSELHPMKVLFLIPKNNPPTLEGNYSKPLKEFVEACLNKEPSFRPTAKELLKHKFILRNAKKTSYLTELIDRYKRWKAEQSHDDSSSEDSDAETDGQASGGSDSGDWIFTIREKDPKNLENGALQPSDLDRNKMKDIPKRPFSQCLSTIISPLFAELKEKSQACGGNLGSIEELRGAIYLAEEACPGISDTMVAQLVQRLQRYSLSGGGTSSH
# [43] = tested on: Mus musculus; assay: fCmax associated with acute adverse effect in mouse at 30 to 60 mg/kg, po; format: ADME, organism-based; details: in vivo
# Outline: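 Mouse tolerability studies at multiple doses, oral or intraperitoneal. Minimum unbound plasma concentration associated with adverse effects (total Cmax converted to unbound) compared with IC50 for inhibition of MEK1 S298 phosphorylation in cells.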
# [44] = Antitumor activity against human MDA-MB-175 cells xenografted in mouse assessed as tumor growth inhibition at 25 mg/kg, po bid relative to control; format: functional; details: read-out: TGI
# [45] = target: Voltage-dependent T-type calcium channel subunit alpha-1H (Homo sapiens) (UniProt O95180); assay: Inhibition of human Cav3.2 expressed in HEK293 cells at 1 to 10 uM treated for 3 mins by automatic parallel patch clamp method; format: cell-based
# [46] = Apparent permeability across basolateral to apical side in MDCK cells at 10 uM after 60 mins; format: ADME, cell-based, Canis lupus familiaris; details: dog
structure (smiles),measurement,setting,value
CNc1ncc2cc(-c3ccccc3Cl)c(=O)n(CCCN)c2n1,Selectivity ratio,[1],> 7.6
same,Selectivity ratio,[2],0.4
same,Ki,[3],382 nM
CCn1c(=O)c(-c2ccc(-n3cccc(C)c3=O)cc2Cl)cc2cnc(NC)nc21,logD,[4],2.1
same,solubility kinetic,[5],2.5 µM
same,IC50,[6],340 nM
same,"Papp A→B at 1 h, 10 µM",[7],28 ×10⁻⁶ cm/s
same,Selectivity ratio,[2],53
same,Ki,[3],8 nM
same,"efflux ratio at 1 h, 10 µM",[8],0.4
CNc1ncc2cc(-c3ccc(-c4cccc(C)n4)cc3Cl)c(=O)n(C[C@H]3OC[C@H](N)CO3)c2n1,inhibition,[9],> 75%
same,inhibition,[10],Active
same,inhibition,[11],inactive
same,fraction unbound,[12],0.003
same,inhibition,[13],inactive
same,inhibition,[14],> 75%
same,Activity,[15],Toxic
same,inhibition,[16],> 75%
same,Activity,[17],Toxic
same,inhibition,[18],> 75%
same,inhibition (INH),[19],Not Active
same,Activity,[20],Toxic
same,Activity,[21],Toxic
same,inhibition,[22],> 75%
same,Activity,[23],37%
same,Cmax,[24],55 µM
same,inhibition,[25],> 75%
same,Activity,[26],Toxic
same,Activity,[27],Toxic
same,inhibition (INH),[28],Not Active
same,Activity,[29],Toxic
same,Activity,[30],64%
same,inhibition,[31],> 75%
same,Activity,[32],Toxic
same,inhibition in vivo at 25 mg/kg,[33],60%
same,Activity,[34],34%
same,inhibition,[35],> 75%
same,Papp A→B,[36],0.3 ×10⁻⁶ cm/s
same,inhibition,[37],inactive
same,inhibition,[38],> 75%
same,Activity,[39],Toxic
same,inhibition,[40],inactive
same,inhibition (INH),[41],Not Active
same,inhibition,[42],> 75%
same,fCmax,[43],0.16 µM
same,inhibition in vivo at 25 mg/kg,[44],60%
same,inhibition,[45],inactive
CNc1ncc2cc(-c3ccc(N4CCN(C)C4=O)cc3Cl)c(=O)n(CCCN)c2n1,Selectivity ratio,[1],> 52
same,Selectivity ratio,[2],10
CNc1ncc2cc(-c3ccc(N4CCCC4=O)cc3Cl)c(=O)n(CCCN)c2n1,Selectivity ratio,[1],> 33
same,Selectivity ratio,[2],25
same,Ki,[3],89 nM
CNc1ncc2cc(-c3ccc(-n4ccnc(C)c4=O)cc3Cl)c(=O)n(CCCN)c2n1,Selectivity ratio,[1],> 642
same,Selectivity ratio,[2],429
same,Ki,[3],4.6 nM
CNc1ncc2cc(-c3ccc(-n4cncc(C)c4=O)cc3Cl)c(=O)n(CCCN)c2n1,Selectivity ratio,[1],> 443
same,Selectivity ratio,[2],282
same,Ki,[3],6.7 nM
CNc1ncc2cc(-c3ccc(-n4cccc(C)c4=O)cc3Cl)c(=O)n(CC(F)(F)CN)c2n1,logD,[4],1.8
same,solubility kinetic,[5],51 µM
same,"Papp B→A at 1 h, 10 µM",[46],15.4 ×10⁻⁶ cm/s
same,IC50,[6],460 nM
same,"Papp A→B at 1 h, 10 µM",[7],8.4 ×10⁻⁶ cm/s
same,Selectivity ratio,[2],56
same,Ki,[3],9 nM
same,"efflux ratio at 1 h, 10 µM",[8],1.8
CNc1ncc2cc(-c3ccc(-n4ccccc4=O)cc3Cl)c(=O)n(CCCN)c2n1,Selectivity ratio,[1],> 82
same,Selectivity ratio,[2],86
same,Ki,[3],36 nM
